The nature of data set [1]: Stability in swine jejunum at 20 uM measured after 1 hr by LC-MS/MS analysis. The note with it: pig. It counts as ADME, tissue-based, Sus scrofa. The method in brief: (§1)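 Washed swine jejunum was diluted 10-fold in 0.1 M potassium phosphate buffer and probe-sonicated. Prodrug was spiked at 20 µM final and incubated 1 h at 37 °C with orbital shaking. Triplicate quench in acetonitrile with losartan internal standard. Percent parent remaining by LC-MS/MS peak-area ratio.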

Data set [2] in a line: Stability in mouse plasma assessed as parent compound remaining at 20 uM measured after 1 hr by LC-MS/MS analysis.
The nature of data set [3]: Stability in swine plasma assessed as parent compound remaining at 20 uM measured after 1 hr by LC-MS/MS analysis. The note with it: Sus scrofa, pig.
The nature of data set [4]: Stability in human plasma assessed as parent compound remaining at 20 uM measured after 1 hr by LC-MS/MS analysis.
Data set [5] can be described thus: Stability in swine liver homogenates assessed as parent compound remaining at 20 uM measured after 1 hr by LC-MS/MS analysis. The following applies: Sus scrofa, pig, tissue homogenate.
Data set [6] in a line: Stability in swine jejunum assessed as parent compound remaining at 20 uM measured after 1 hr by LC-MS/MS analysis. It is filed as ADME, tissue-based, Sus scrofa. The following applies: pig. An outline of the steps: as §1
Data set [7] is described as follows: Prodrug conversion in human P493B cells suspended in human plasma assessed as 6-diazo-5-oxo-L-norleucine formation at 20 uM measured after 1 hr by LC-MS/MS analysis. It counts as ADME, cell-based. An outline of the steps:
(§2)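 Cells were grown in RPMI 1640 with 10% FBS, washed in DPBS and resuspended in human plasma at 10 million cells/mL. After 5 min preincubation at 37 °C, compound was added at 20 µM final for 1 h. The mix was centrifuged at 10 000g and the washed pellet and plasma were quantified separately. DON was read by LC-MS/MS after dabsyl chloride derivatisation, intact prodrug directly. Standard curves were made in naive cells or plasma.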

Data set [8] in a line: Stability in human plasma suspended with human P493B cells at 20 uM measured after 1 hr by LC-MS/MS analysis. It is filed as ADME, cell-free. An outline of the steps: as §2
Data set [9] is described as follows: Drug level in human P493B cells suspended in human plasma assessed as tumor cell to plasma ratio by measuring 6-diazo-5-oxo-L-norleucine formation at 20 uM measured after 1 hr by LC-MS/MS analysis. It is filed as ADME, cell-based. The method in brief: as §2
Data set [10] is described as follows: Drug level in human P493B cells suspended in human plasma assessed as tumor cell to plasma ratio by measuring 6-diazo-5-oxo-L-norleucine formation at 20 uM measured after 1 hr by LC-MS/MS analysis relative to 6-diazo-5-oxo-L-norleucine alone. It counts as ADME, cell-based. The method in brief: as §2
A short description of data set [11]: Prodrug conversion in human P493B cells suspended in human plasma assessed as (S)-isopropyl 2-amino-6-diazo-5-oxohexanoate formation measured after 1 hr by HRMS analysis. It counts as ADME, cell-based. An outline of the steps:
(§3)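 Metabolite identification: compound was incubated 1 h with 10 million P493B cells suspended in 1 mL human plasma. Cell pellets were collected and metabolites identified by HRMS.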

A short description of data set [12]: Prodrug conversion in human P493B cells suspended in human plasma assessed as 6-diazo-5-oxo-L-norleucine formation measured after 1 hr by HRMS analysis. It counts as ADME, cell-based. The method in brief: as §3
Data set [13] can be described thus: Drug level in human P493B cells suspended in human plasma assessed as tumor cell to plasma ratio at 20 uM measured after 1 hr by LC-MS/MS analysis. It is filed as ADME, cell-based. The method in brief: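 P493B cells grown in RPMI 1640 with 10% FBS, then suspended in human plasma at 10 million cells/mL. Suspension preincubated 5 min at 37 °C, dosed to a final 20 μM, held 1 h at 37 °C, then spun to separate cells from plasma. DON and intact prodrug in pellet and plasma measured by LC-MS/MS; for DON, after dabsyl chloride derivatization. Ratio = cell DON/plasma DON.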

Data set [14] in a line: (§4) Antiproliferative activity against human P493B cells measured after 72 hrs by CellTiter 96 aqueous one solution cell proliferation assay. It is filed as functional, cell-based. The method in brief: (§5)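 P493B lymphoma cells seeded at 20 000 cells/well in growth medium. DMSO stocks added as a 1:10 serial dilution, final 0.2% DMSO. Cells grown 72 h with compound, then given CellTiter 96 AQueous reagent for 2 h and read by absorbance at 490 nm. EC50 obtained by nonlinear regression of log-transformed data.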

Another data set is filed under the species Homo sapiens. The data set is described as §4. It is filed as functional, cell-based. An outline of the steps:
as §5

Broadly, the EC50 is the concentration needed to bring the measured effect to its halfway point. Read a high EC50 as a need for much substance.

As to `CC(=O)NCCCC[C@H](NC(=O)OCC1c2ccccc2-c2ccccc21)C(=O)N[C@@H](CCC(=O)C=[N+]=[N-])C(=O)OC(C)C`, the Stability entry was “Unstable” in data set [1]; 2% in data set [2]; 78% in data set [3]; 93% in data set [4]; 19% in data set [5].

Take `CC(=O)NCCCC[C@H](NC(=O)[C@H](Cc1c[nH]c2ccccc12)NC(=O)C(C)(C)C)C(=O)N[C@@H](CCC(=O)C=[N+]=[N-])C(=O)OC(C)C`: the Stability entry in [1] was “Unstable”; in [2], 0%; in data set [3], 95%; in data set [4] it was 88%.

`CC(=O)NCCCC[C@H](NC(=O)[C@H](Cc1c[nH]c2ccccc12)NC(C)=O)C(=O)N[C@@H](CCC(=O)C=[N+]=[N-])C(=O)OC(C)C`: the Stability in data set [6] is reported as > 50%; in data set [8], “Stable”; in data set [2], 0%; in data set [3], 75%; in [4], 102%; in [5] it was 67%. Further, the Drug metabolism entry in [7] is “Metabolite_Detected”. For the same compound, the Ratio in data set [9] was 11. Further, in data set [10], the “fold change (FC)” value was 30.

With `CCCCCCCCCCCCCCCC(=O)N[C@@H](CCCCNC(C)=O)C(=O)N[C@@H](CCC(=O)C=[N+]=[N-])C(=O)OC(C)C`, the Stability entry in data set [1] is listed as “Unstable”; in data set [2], 30%; in data set [3] it was 88%; in data set [4], 84%.

For the compound `CC(C)OC(=O)[C@H](CCC(=O)C=[N+]=[N-])NC(=O)[C@H](CCCCN)NC(=O)C12CC3CC(CC(C3)C1)C2`, in data set [11], the Drug metabolism entry is recorded as “Metabolite_Detected”.

Consider `CC(=O)NCCCC[C@H](NC(=O)[C@@H]1Cc2ccccc2CN1C(C)=O)C(=O)N[C@@H](CCC(=O)C=[N+]=[N-])C(=O)OC(C)C`, for which the Stability in data set [6] is reported as > 50%; in data set [8], “Stable”; in data set [2], 0%; in data set [3] it was 98%; in data set [4] it was 110%; in data set [5], 72%. Further, in data set [7], the Drug metabolism is 0.12 µM. The Ratio in data set [9] stood at 46. For the same compound, the “fold change (FC)” value in data set [10] was determined as 115.

As for `CC(=O)NCCCC[C@H](NC(=O)[C@@H]1Cc2ccccc2CN1)C(=O)N[C@@H](CCC(=O)C=[N+]=[N-])C(=O)OC(C)C`, the Stability entry in data set [1] is on record as “Unstable”; in [2] it was 0%; in [3] it was 62%; in data set [4], 95%; in data set [5] it was 0%.

`CCCCCCCC(=O)N[C@@H](CCCCNC(C)=O)C(=O)N[C@@H](CCC(=O)C=[N+]=[N-])C(=O)OC(C)C`: the Stability is > 50% in [6], 0% in [2], 91% in [3] and 95% in [4].

`CC(C)OC(=O)[C@@H](N)CCC(=O)C=[N+]=[N-]`: the Drug metabolism result in [12] is “Metabolite_Detected”.

`CC(=O)NCCCC[C@H](NC(=O)Cc1c[nH]c2ccccc12)C(=O)N[C@@H](CCC(=O)C=[N+]=[N-])C(=O)OC(C)C`: the Stability in data set [6] is > 50%; in [2], 0%; in [3] it was 98%; in [4], 94%; in data set [5] it was 40%.

Consider `[N-]=[N+]=CC(=O)CC[C@H](N)C(=O)O` [6-DIAZO-5-OXO-L-NORLEUCINE], for which the Ratio in data set [13] worked out at 0.4. The compound also gave an EC50 in [14] of 10 µM. Further, the Activity entry in the data set listed under Homo sapiens was “Dose-dependent effect”.

Take `CC(=O)NCCCC[C@H](NC(=O)OC(C)(C)C)C(=O)N[C@@H](CCC(=O)C=[N+]=[N-])C(=O)OC(C)C`: the Drug metabolism result in [7] was “Metabolite_Detected”. Further, the Stability entry in data set [8] is reported as “Stable”; in data set [2], 1%; in [3], 85%; in data set [4], 95%. Also, in data set [9], the Ratio is 13. Also, the “fold change (FC)” value in data set [10] is listed as 32.

Regarding `CC(=O)NCCCC[C@H](NC(=O)[C@@H](N)Cc1c[nH]c2ccccc12)C(=O)N[C@@H](CCC(=O)C=[N+]=[N-])C(=O)OC(C)C`, the Stability entry is recorded as “Unstable” in [1]; 0% in data set [2]; 19% in data set [3]; 7% in data set [4]; 0% in data set [5].

For the compound `CC(=O)NCCCC[C@H](NC(=O)OC12CC3CC(CC(C3)C1)C2)C(=O)N[C@@H](CCC(=O)C=[N+]=[N-])C(=O)OC(C)C`, the Stability in data set [6] is > 50%; in [2] it was 4%; in data set [3] it was 77%; in data set [4], 100%.

(Values after ChEMBL document CHEMBL4340525, “Tumor-Targeted Delivery of 6-Diazo-5-oxo-l-norleucine (DON) Using Substituted Acetylated Lysine Prodrugs” (J Med Chem, 2019).)
